Measurements published in PMC6889097 (Virologica Sinica, 2019).
Read-outs that look alike come from different tables or passages of the source. Marks after values point to notes of the source that are not given here.

Columns and labels:
[1] = tested on: lethal influenza virus infection; details: mouse, cited from earlier work
CXCL10 = assay: cells; assay type: cell-based, human; details: for IC50: Homo sapiens, U-937, read-out: IC50 CXCL10
CCL2 = assay: cells; assay type: cell-based, human; details: for IC50: Homo sapiens
[2] = tested on: A/PuertoRico/8/1934 (H1N1) influenza virus; assay: microbe, parasite or virus in culture; assay type: cell-based, influenza virus A/PuertoRico/8/1934 (H1N1)
Cell viability = assay type: cell-based, human; details: human; for CC50: U937 cells; for CC50 at 48 h: uninfected U937 cells
How it was run: (§1)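 Uninfected U937 cells, 40,000/well (1 × 10^6 cells/mL) in RPMI 1640 + 10% FBS, were incubated with serially diluted test compound in 384-well plates for 48 h at 37 ℃/5% CO2. After the plates were spun at 500 ×g for 3 min, supernatant was replaced with medium containing 20% MTS reagent for 1 h at 37 ℃. OD490 was read against reference OD630, and CC50 was derived.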

U937 cells = assay: Cell viability; assay type: cell-based, human; details: 50% cytotoxic concentration, MTS assay, U937 cells; validation panel (Table 2)
How it was run: as §1

[3] = Influenza A virus, H1N1, U-937, read-out: IC50 NA

## C=CC(=O)N1CCC[C@@H](n2nc(-c3ccc(Oc4ccccc4)cc3)c3c(N)ncnc32)C1 [Ibrutinib, ibrutinib]
[1]; in vivo
  reported effect on survival rate of influenza-infected mice: improve the survival rate and pathology
  reported protection of mice from lethal influenza infection: protect mice from lethal influenza infection
[1]
  In vivo: the protective effect of mice from lethal influenza infection: +^i
CXCL10
  IC50: 0.96 µM
CCL2; U-937, read-out: IC50 CCL2
  IC50: 0.62 µM
[2]
  IC50 NA: –^h (key: –: lower than 50% inhibition or not effective)
Cell viability
  CC50: 26.5 µM

## O=C(O)C[C@H](O)C[C@H](O)/C=C/c1c(C2CC2)nc2ccccc2c1-c1ccc(F)cc1 [Pitavastatin]
Cell viability
  CC50 at 48 h: > 90 µM

## CC(C)n1c(/C=C/C(O)CC(O)CC(=O)O)c(-c2ccc(F)cc2)c2ccccc21 (stereo not shown) [Fluvastatin]
Cell viability
  CC50 at 48 h: > 90 µM

## CCOC(=O)N[C@@H]1CC[C@@H]2[C@@H](C1)C[C@H]1C(=O)O[C@H](C)[C@H]1[C@H]2/C=C/c1ccc(-c2cccc(F)c2)cn1 [Vorapaxar, vorapaxar]
[1]; in vivo
  reported effect on survival rate of influenza-infected mice: improve the survival rate and pathology
[1]
  In vivo: the protective effect of mice from lethal influenza infection: +
CXCL10
  IC50: 13.3 µM
CCL2; U-937, read-out: IC50 CCL2
  IC50: 5.2 µM
[2]
  IC50 NA: – (key: –: lower than 50% inhibition or not effective)
Cell viability
  CC50: > 80 µM

## CC(C)Oc1ccc(-c2nc(-c3cccc4c3CC[C@@H]4NCCO)no2)cc1C#N [Ozanimod, ozanimod]
[1]; in vivo
  reported effect on survival rate of influenza-infected mice: improve the survival rate and pathology
[1]
  In vivo: the protective effect of mice from lethal influenza infection: +
CXCL10
  IC50: 10.7 µM
CCL2; U-937, read-out: IC50 CCL2
  IC50: 7.7 µM
[2]
  IC50 NA: – (key: –: lower than 50% inhibition or not effective)
Cell viability
  CC50: 26 µM

## CNCCCC1c2ccccc2C=Cc2ccccc21 [Protriptyline]
Cell viability
  CC50 at 48 h: > 90 µM

## Cc1ccc(-c2ncc(Cl)cc2-c2ccc(S(C)(=O)=O)cc2)cn1 [Etoricoxib, etoricoxib]
[1]; in vivo
  reported effect on survival rate of influenza-infected mice: no improvement on the survival rate
[1]
  In vivo: the protective effect of mice from lethal influenza infection: ±^j
CXCL10
  IC50 CXCL10: – (key: –: lower than 50% inhibition or not effective)
  effect on the production of CXCL10 in U937 cell model (result in words): no inhibitory effect
CCL2
  IC50 CCL2: – (key: –: lower than 50% inhibition or not effective)
  effect on the production of CCL2 in U937 cell model (result in words): no inhibitory effect
[2]
  IC50 NA: – (key: –: lower than 50% inhibition or not effective)
Cell viability
  CC50: > 50 µM

## CN(CCOc1ccc(CC2SC(=O)NC2=O)cc1)c1ccccn1 (stereo not shown) [Rosiglitazone, rosiglitazone]
[1]; in vivo
  reported effect on survival rate of influenza-infected mice: improve the survival rate and pathology
[1]
  In vivo: the protective effect of mice from lethal influenza infection: +
CXCL10
  IC50 CXCL10: – (key: –: lower than 50% inhibition or not effective)
CCL2
  IC50 CCL2: – (key: –: lower than 50% inhibition or not effective)
[2]
  IC50 NA: – (key: –: lower than 50% inhibition or not effective)
Cell viability
  CC50: > 100 µM

## CCC(C)(C)C(=O)O[C@H]1C[C@@H](C)C=C2C=C[C@H](C)[C@H](CC[C@@H]3C[C@@H](O)CC(=O)O3)[C@H]21 [Simvastatin]
Cell viability
  CC50 at 48 h: 66.8 µM

## CC[C@@H]1/C=C(\C)C[C@H](C)C[C@H](OC)[C@H]2O[C@@](O)(C(=O)C(=O)N3CCCC[C@H]3C(=O)O[C@H](/C(C)=C/[C@@H]3CC[C@@H](O)[C@H](OC)C3)[C@H](C)[C@@H](O)CC1=O)[C@H](C)C[C@@H]2OC [Ascomycin, ascomycin]
[1]
  In vivo: the protective effect of mice from lethal influenza infection: +
CXCL10
  IC50: 9.9 µM
CCL2; U-937, read-out: IC50 CCL2
  IC50: 8.1 µM
[2]
  antiviral effect in the U937 cell model (result in words): antiviral effects
[2]; [3]
  IC50: 21.3 µM
Cell viability
  CC50: 62 µM

## CCOC(=O)C1=C[C@@H](OC(CC)CC)[C@H](NC(C)=O)[C@@H](N)C1 [Oseltamivir]
[1]
  In vivo: the protective effect of mice from lethal influenza infection: +
CXCL10
  IC50 CXCL10: – (key: –: lower than 50% inhibition or not effective)
CCL2
  IC50 CCL2: – (key: –: lower than 50% inhibition or not effective)
[2]
  antiviral effect in the U937 cell model (result in words): antiviral effects
[2]; read-out: IC50 NA
  IC50: 0.58 µM
U937 cells
  CC50: > 100 µM

## NC(=O)c1ncn([C@@H]2O[C@H](CO)[C@@H](O)[C@H]2O)n1 [Ribavirin]
CXCL10
  IC50 CXCL10: – (key: –: lower than 50% inhibition or not effective)
CCL2
  IC50 CCL2: – (key: –: lower than 50% inhibition or not effective)
[2]
  antiviral effect in the U937 cell model (result in words): antiviral effects
[2]; [3]
  IC50: 26.2 µM
Cell viability
  CC50: > 160 µM

## CC(C)Cc1ccc(C(C)C(=O)O)cc1 (stereo not shown) [Ibuprofen, ibuprofen]
CXCL10
  IC50 CXCL10: – (key: –: lower than 50% inhibition or not effective)
  effect on the production of CXCL10 in U937 cell model (result in words): no inhibitory effect
CCL2
  IC50 CCL2: – (key: –: lower than 50% inhibition or not effective)
  effect on the production of CCL2 in U937 cell model (result in words): no inhibitory effect
[2]
  IC50 NA: – (key: –: lower than 50% inhibition or not effective)
Cell viability
  CC50: > 50 µM

## Cc1nc(Nc2ncc(C(=O)Nc3c(C)cccc3Cl)s2)cc(N2CCN(CCO)CC2)n1 [Dasatinib]
Cell viability
  CC50 at 48 h: > 90 µM

## C[C@H]1COc2c(N3CCN(C)CC3)c(F)cc3c(=O)c(C(=O)O)cn1c23 [Levofloxacin]
[1]; in vivo
  reported survival rate in mice infected with the H1N1 PR8 virus: increased the survival rate
CCL2; U-937, 48 h, read-out: IC50 CCL2
  IC50: ≤ 10 µM
Cell viability
  CC50 at 48 h: > 90 µM
